# Measured values as given in paper PMC3581696 (The Journal of General Physiology, 2013).
# How the values were obtained:
# [1] = target: T1, mEAG1 channel (Mus musculus, UniProt Q60603); experiment: Outside-out patch-clamp of mEAG1 channels expressed in Xenopus oocytes; format: cell-based; conditions: 10 µM fisetin; outside-out patches; n = 4
# T1 sequence (Q60603 1-989): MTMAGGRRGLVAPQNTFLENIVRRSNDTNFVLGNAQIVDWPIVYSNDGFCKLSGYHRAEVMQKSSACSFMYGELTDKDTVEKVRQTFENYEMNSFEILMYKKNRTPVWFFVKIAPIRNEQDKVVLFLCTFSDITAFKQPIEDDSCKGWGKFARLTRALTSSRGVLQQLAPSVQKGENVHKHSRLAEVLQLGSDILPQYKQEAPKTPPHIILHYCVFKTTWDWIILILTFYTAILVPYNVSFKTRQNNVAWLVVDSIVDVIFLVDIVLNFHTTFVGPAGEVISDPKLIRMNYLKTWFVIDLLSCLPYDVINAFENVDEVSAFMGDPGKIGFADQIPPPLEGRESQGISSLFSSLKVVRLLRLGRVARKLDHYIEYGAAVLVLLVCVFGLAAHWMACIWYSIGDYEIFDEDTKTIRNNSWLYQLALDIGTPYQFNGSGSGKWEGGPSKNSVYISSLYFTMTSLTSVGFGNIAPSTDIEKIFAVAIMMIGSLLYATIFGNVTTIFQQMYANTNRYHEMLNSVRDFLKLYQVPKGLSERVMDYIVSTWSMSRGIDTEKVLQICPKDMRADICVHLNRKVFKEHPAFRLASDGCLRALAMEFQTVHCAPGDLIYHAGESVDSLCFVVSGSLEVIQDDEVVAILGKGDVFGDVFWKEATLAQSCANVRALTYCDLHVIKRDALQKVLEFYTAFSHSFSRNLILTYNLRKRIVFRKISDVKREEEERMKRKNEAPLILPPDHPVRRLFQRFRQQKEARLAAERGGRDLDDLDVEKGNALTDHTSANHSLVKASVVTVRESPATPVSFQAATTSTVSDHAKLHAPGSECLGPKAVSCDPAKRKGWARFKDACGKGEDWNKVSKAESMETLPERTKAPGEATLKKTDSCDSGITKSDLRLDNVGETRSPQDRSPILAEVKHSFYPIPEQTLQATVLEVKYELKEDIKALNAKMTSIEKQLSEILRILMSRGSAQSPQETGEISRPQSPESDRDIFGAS
# Procedure, shortened: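 Outside-out patches were excised from Xenopus oocytes expressing mouse EAG1. Bath and pipette solutions were 130 mM KCl, 10 mM HEPES, 0.2 mM EDTA, pH 7.2. Patches were exposed to 10 µM flavonoid. The shift in V1/2 was taken from Boltzmann fits of tail-current conductance–voltage relationships.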
# [2] = target: T2, mEAG1 Δ2–173 channels (Mus musculus, UniProt Q60603); experiment: Inside-out patch-clamp of amino-terminal deletion mutant channels; format: cell-based
# T2 sequence (Q60603 with tags, fused parts or gaps): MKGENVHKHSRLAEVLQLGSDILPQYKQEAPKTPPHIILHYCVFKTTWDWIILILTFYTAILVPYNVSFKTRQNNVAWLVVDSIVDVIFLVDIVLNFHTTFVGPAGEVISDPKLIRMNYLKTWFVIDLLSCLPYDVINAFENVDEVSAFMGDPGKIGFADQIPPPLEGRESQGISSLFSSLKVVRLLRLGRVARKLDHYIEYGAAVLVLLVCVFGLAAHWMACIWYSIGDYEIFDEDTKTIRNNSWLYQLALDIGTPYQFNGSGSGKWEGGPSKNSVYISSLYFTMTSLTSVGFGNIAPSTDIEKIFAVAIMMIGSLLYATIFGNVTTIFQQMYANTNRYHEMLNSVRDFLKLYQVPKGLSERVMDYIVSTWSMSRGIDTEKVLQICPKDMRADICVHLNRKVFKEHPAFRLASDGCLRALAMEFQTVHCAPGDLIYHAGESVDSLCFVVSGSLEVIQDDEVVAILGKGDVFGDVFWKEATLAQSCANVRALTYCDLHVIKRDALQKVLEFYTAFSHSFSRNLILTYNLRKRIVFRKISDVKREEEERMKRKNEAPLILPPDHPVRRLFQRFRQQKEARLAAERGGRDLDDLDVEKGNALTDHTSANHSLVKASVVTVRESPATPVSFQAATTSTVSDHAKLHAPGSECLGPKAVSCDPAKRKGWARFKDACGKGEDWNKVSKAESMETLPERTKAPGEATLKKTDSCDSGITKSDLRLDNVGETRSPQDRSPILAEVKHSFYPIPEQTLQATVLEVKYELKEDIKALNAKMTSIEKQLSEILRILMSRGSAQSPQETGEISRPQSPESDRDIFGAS
# Procedure, shortened: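 Δ2–173 mEAG1 was expressed in Xenopus oocytes and recorded in inside-out patches in symmetric 130 mM KCl/HEPES/EDTA, pH 7.2, held at −100 mV. Steps of 3 s from −100 to +100 mV (20-mV increments) returned to −100 mV for 1 s, with 0 or 30 µM flavonoid. Conductance–voltage data were fit with a product of two Boltzmann functions, with inactivation parameters and activation slope held fixed. The −100 mV tail after a step to −40 mV was fit with a single exponential.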
smiles,measurement,setting,value
"O=c1c(O)c(-c2ccc(O)c(O)c2)oc2cc(O)ccc12 [Fisetin, 2-(3,4-dihydroxyphenyl)-3,7-dihydroxychromen-4-one]",shift of the conductance–voltage relationship,[1],−8.1 ± 2.3 mV
same,increase of peak conductance after a step to −40 mV,"[2]; 30 µM fisetin, average",1.7 fold
same,time constant of deactivation,"[2]; with 30 µM fisetin, after a step to −40 mV, 117 ± 1 ms without, n = 3",375 ± 36 ms
same,time constant of deactivation (tail currents of Fig. 5 C),"[2]; with 30 µM fisetin, tail at −100 mV after step to −40 mV, 116 ms without",239 ms
